Screening results deposited in PubChem BioAssay by several laboratories.
DSG3 Ab inh: inhibitors of pemphigus antibody binding to DSG3, primary screen, biochemical, bead-based, flow cytometry, scFv-GFP; Desmoglein-3 (Homo sapiens), P32926; DSG3-coupled beads, scFv-anti-DSG3-GFP binding; hits give low values; binding (percent of control), % at 10 µM; 310,000 compounds, 0.48% hits;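 active = binding more than 3 SD below its plate's average and above zero; inconclusive = below that plate limit but binding exactly zero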;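 also: hits lower antibody fragment binding to DSG3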
MEKK2 mut-MEK5: MEK5 binding signal on mutant MEKK2 PB1, primary screen, biochemical, multiplex bead flow cytometry, Alexa488-MEK5. AID 1530, 2009. percent response, % at 10 µM. 290,000 compounds, 0.35% hits. Alexa488-MEK5 binding to MEKK2 mutant; in the data active = percent response above about 24%, passing the limit was not always enough
UBC13 polyUb: UBC13 polyubiquitin chain formation inhibitors, primary screen, biochemical, TR-FRET, uHTS. 330,000 compounds, 0.47% hits. AID 485273, 2010. inhibition, % at 20 µM. Ubiquitin-conjugating enzyme E2 N (Homo sapiens), P61088; in the data active = inhibition above about 45%, passing the limit was not always enough; inconclusive = no clear call, values can overlap the other calls
Target sequence (P61088 whole entry, looked up): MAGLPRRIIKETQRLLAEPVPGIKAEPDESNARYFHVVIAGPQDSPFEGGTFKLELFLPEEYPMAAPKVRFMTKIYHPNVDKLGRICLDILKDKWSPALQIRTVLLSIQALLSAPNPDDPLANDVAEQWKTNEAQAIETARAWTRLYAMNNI
MEKK2wt PB1 HTS: modulators of MEK5 binding to wildtype MEKK2, primary screen, biochemical, multiplex bead flow cytometry, Alexa488-MEK5; AID 1531, 2009; 290,000 compounds, 1.1% hits; Alexa488-MEK5 binding to MEKK2 WT; actives lie on both sides; Mitogen-activated protein kinase kinase kinase 2 (Homo sapiens), Q9Y2U5; binding response (% of control), % at 10 µM; in the data active = binding response below about 67% or above about 130%; inconclusive = no clear call, values can overlap the other calls; inactive = in between
Apaf-1 inh: inhibitors of human Apaf-1 apoptosome, primary screen, biochemical, DEVD-Rh110 fluorescence, uHTS; 330,000 compounds, 0.71% hits; Apoptotic protease-activating factor 1 (Homo sapiens), O14727; reconstituted apoptosome caspase-3 activity; inhibition, % at 20 µM; active = inhibition of at least 40% at 20 µM
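Material: biochemical Apaf-1 apoptosome reconstitution. Medium: Hepes buffer, pH 7.5. Also added: cytochrome c activation, bis-DEVD rhodamine 110 substrate. Timing: 30 min compound preincubation, 50 min activation, room temperature. Measured by: rhodamine 110 fluorescence at Ex 480/Em 540 nm.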
MEKK3 PB1 HTS: modulators of MEKK3-MEK5 PB1 binding, primary screen, biochemical, wildtype MEKK3, multiplex bead flow cytometry, Alexa488-MEK5. Mitogen-activated protein kinase kinase kinase 3 (Homo sapiens), Q99759. bead-based flow cytometry, Alexa488-MEK5 binding to MEKK3; actives lie on both sides; 0 = blocked by unlabeled MEK5, 100 = vehicle. binding response (% of control), % at 10 µM. 290,000 compounds, 1.4% hits;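 active = binding response more than 3 SD above or below the average of its plate-row segment, actives on both sides; inconclusive = wells at one plate position flagged as instrument error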;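 also: Alexa488 bead fluorescence after subtracting the streptavidin-only scavenger bead signal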
Target sequence (Q99759 whole entry, looked up): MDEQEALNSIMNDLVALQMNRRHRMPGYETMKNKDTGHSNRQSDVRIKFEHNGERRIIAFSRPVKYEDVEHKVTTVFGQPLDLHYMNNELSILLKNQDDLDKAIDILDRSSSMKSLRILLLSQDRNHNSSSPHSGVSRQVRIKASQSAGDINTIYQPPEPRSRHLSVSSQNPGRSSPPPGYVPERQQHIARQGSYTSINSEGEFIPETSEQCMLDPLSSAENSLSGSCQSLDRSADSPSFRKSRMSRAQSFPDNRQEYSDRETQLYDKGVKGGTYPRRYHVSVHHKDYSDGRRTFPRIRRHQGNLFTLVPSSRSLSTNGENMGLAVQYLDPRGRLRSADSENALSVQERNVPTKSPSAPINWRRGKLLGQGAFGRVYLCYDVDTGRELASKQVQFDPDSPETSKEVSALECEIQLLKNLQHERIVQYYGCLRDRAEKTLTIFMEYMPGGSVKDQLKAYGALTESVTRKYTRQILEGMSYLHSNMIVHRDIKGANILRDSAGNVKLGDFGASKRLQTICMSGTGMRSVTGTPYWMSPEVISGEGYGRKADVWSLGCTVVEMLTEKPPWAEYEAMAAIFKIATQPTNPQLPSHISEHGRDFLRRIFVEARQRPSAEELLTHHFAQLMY
Each line names hits and unclear results; the compound was inactive in the other large screens; [ ] = another dose, or the depositor's remark. Rows were chosen to be rich in hits. Some 3.2% of all compounds tested hit in one or more screens of this group.

CC(=O)Nc1ccc(-c2cc(-c3ccccc3)nc(-c3ccccc3)n2)cc1	DSG3 Ab inh -15.1
CN(C)CCN(C(=O)c1ccc(C(=O)c2ccccc2)cc1)c1nc2cc3c(cc2s1)OCO3	MEKK2wt PB1 HTS 140.0 (no result: DSG3 Ab inh)
O=C(CSc1cnc2ccccc2n1)c1ccc(F)cc1	none
O=C1Nc2ccccc2N2CCCC12 (stereo not drawn)	Apaf-1 inh 77.6 (no result: DSG3 Ab inh)
COc1ccc(NC(=O)c2ccc3c(c2)OCO3)cc1Cl	DSG3 Ab inh 46.1
O=C(O)c1cc(O)c2c(c1)[C@@H]([C@H]1c3cc(C(=O)O)cc(O)c3C(=O)c3c(O[C@@H]4O[C@H](CO)[C@@H](O)[C@H](O)[C@H]4O)cccc31)c1cccc(O[C@@H]3O[C@H](CO)[C@@H](O)[C@H](O)[C@H]3O)c1C2=O	UBC13 polyUb inconclusive, Apaf-1 inh 98.7 (no result: DSG3 Ab inh, MEKK2 mut-MEK5, MEKK2wt PB1 HTS, MEKK3 PB1 HTS)
Nc1ccc2c(c1)N1CCN=C1S2	none
CS(=O)(=O)Nc1ccccc1C(=O)Nc1ccccc1Cl	DSG3 Ab inh 66.2
C=CCNCCOc1cccc(Br)c1	none
C/C(=N/NC(=O)c1cccc(N2CCCC2=O)c1)c1ccncc1	MEKK2wt PB1 HTS -5.0
CC(=O)c1ccc(NC(=O)c2ccc3nc(-c4ccco4)c(-c4ccco4)nc3c2)cc1	Apaf-1 inh 51.9
CCC(CC)C(=O)Nc1nnc(S(=O)(=O)N2c3ccccc3CC2C)s1 (stereo not drawn)	DSG3 Ab inh -14.5
Cc1ccc2cc(C=C(C#N)C#N)c(N3CCCCC3)nc2c1	none
O=C(O)c1ccc2c(c1)C1C=CCC1C(c1cc3c(cc1Br)OCO3)N2 (stereo not drawn)	none
Cc1ccc(CNC(=O)c2cc3c(s2)CS(=O)(=O)C3)cc1	MEKK2wt PB1 HTS 0.0[inhibitor], MEKK3 PB1 HTS 2.0[inhibitor]
CCOC(=O)N1CCN(CCC(=O)Nc2cccc(C)c2)CC1	none
Cc1ccc(-c2csc(NC(=O)c3cccc([N+](=O)[O-])c3)n2)cc1	none (no result: MEKK2 mut-MEK5, MEKK2wt PB1 HTS, MEKK3 PB1 HTS)
Cc1cc(=O)oc2cc(OCC(=O)NC3CC(C)(C)NC(C)(C)C3)ccc12	MEKK3 PB1 HTS 78.0[inhibitor] (no result: DSG3 Ab inh)
Cc1cccc(-c2nc(NCCCN3CCOCC3)c3ccccc3n2)c1	none
COc1ccc(S(=O)(=O)n2c(CCN3CCOCC3)nc3ccccc32)cc1	none
COC(=O)c1ccsc1NC(=O)CN1CCN(c2ncccn2)CC1	none
CCOC(=O)NNc1ccc2nonc2c1[N+](=O)[O-]	Apaf-1 inh 96.4
O=[N+]([O-])c1ccc(Nc2cccc3c2[nH]c2c(-c4ccccc4)nccc23)c([N+](=O)[O-])c1	none (no result: MEKK2 mut-MEK5, UBC13 polyUb, MEKK2wt PB1 HTS, Apaf-1 inh, MEKK3 PB1 HTS)
COc1cc(/C=N/N=C(/C(=O)c2ccccc2)c2ccccc2)cc(OC)c1O	MEKK3 PB1 HTS 135.0
CCOc1ccc(NC(=O)CN(C)C2=NS(=O)(=O)c3ccccc32)cc1	none (no result: MEKK2 mut-MEK5, UBC13 polyUb, MEKK2wt PB1 HTS, Apaf-1 inh, MEKK3 PB1 HTS)
CCN(CC)CCN(C(=O)c1ccc(S(=O)(=O)N(CC)c2ccccc2)cc1)c1nc2c(OC)ccc(OC)c2s1	MEKK2 mut-MEK5 28.0, MEKK2wt PB1 HTS 157.0
CCOC(=O)C1CCN(c2cc3c(cc2NC(=O)c2cc(OC)ccc2Br)n(C)c(=O)n3C)CC1	none (no result: DSG3 Ab inh)
COC(=O)N/N=C/c1cc(Cl)c(OCc2ccccc2F)c(OC)c1	none
CC1CCN(CCCNC(=O)c2cc3sccc3n2C)CC1	none
COCCn1c(CN2CCN(C)CC2)nc2c1c(=O)n(C)c(=O)n2C	none (no result: UBC13 polyUb, Apaf-1 inh)
C#CCOCCOCCOCCNc1nc(N2CCN(C(=O)[C@H](CCCCN)n3cc(C(N)CO)nn3)CC2)nc(N2CCN(C(=O)[C@H](CCCCN)n3cc(C(N)COC(=O)C(F)(F)F)nn3)CC2)n1 (stereo partly drawn)	UBC13 polyUb 76.1 (no result: DSG3 Ab inh)
COc1ccc(Cc2nnc(Nc3ccc(Cl)cc3)[nH]c2=O)cc1	none
CC1=Nc2ccccc2/C1=C\c1nc(-c2ccccc2)oc1O	MEKK2wt PB1 HTS 4.0 (no result: DSG3 Ab inh)
CN1/C(=C\C(=O)c2cncc(Br)c2)C(C)(C)c2ccccc21	none
O=C(c1ccc(-c2ccccc2)cc1)C1CCCN(Cc2ccncc2)C1 (stereo not drawn)	none
NC(=O)C[n+]1cccc2ccccc21	none
CC(C)COc1ccc(C(=O)Nc2ccc([N+](=O)[O-])cc2)cc1	none
COc1ccc(C(=O)/C(C#N)=N/Nc2cccc([N+](=O)[O-])c2)cc1	none (no result: UBC13 polyUb, Apaf-1 inh)
CC(Oc1ccc(C(=O)NCCc2ccccc2)cc1)C(=O)O (stereo not drawn)	none
CC(=O)c1c(C)[nH]c(C(=O)OCC(=O)Nc2nnc(-c3ccccc3)o2)c1C	none (no result: MEKK2 mut-MEK5, MEKK2wt PB1 HTS, MEKK3 PB1 HTS)
COc1ccccc1C1C(C(C)=O)=C(O)C(=O)N1c1ccc(O)cc1 (stereo not drawn)	none
CSc1ncccc1C(=O)OCc1ccc([N+](=O)[O-])cc1	DSG3 Ab inh 79.4
O=c1c2ccccc2sn1-c1ccc(F)cc1	DSG3 Ab inh 42.5 (no result: MEKK2 mut-MEK5, MEKK2wt PB1 HTS, MEKK3 PB1 HTS)
CC1=CCC2C(=O)N(c3ccc(C)c(Br)c3)C(=O)C2C1 (stereo not drawn)	DSG3 Ab inh 48.1
CCc1cc2c(=O)oc(-c3ccc(Br)cc3)nc2s1	none
C[C@]12CC[C@@H]3c4ccc(O)cc4CC[C@H]3[C@@H]1CC[C@@H]2O	DSG3 Ab inh 53.1
Cc1ccccc1NC(=O)NC(N)=O	MEKK2wt PB1 HTS -4.0
COc1ccc(-n2nc(C(=O)NCC(=O)NC3CCCCC3)c3ccccc3c2=O)c(OC)c1	none (no result: DSG3 Ab inh)
O=C1[C@H]2[C@H](C=CC[C@H]2C(=O)N2CCN(c3ccccc3)CC2)CCN1Cc1ccccc1	none
Cc1cc2cc(CNC(=S)Nc3ccc(OC(F)F)cc3)ccc2n1C	DSG3 Ab inh 62.5
C#CCOCCOCCOCCNc1nc(N2CCN(C(=O)CCCCCCCCCCNC(=O)[C@H]([C@@H](C)CC)n3cc(CCCCCN)nn3)CC2)nc(N2CCN(C(=O)CCCCCCCCCCNC(=O)[C@@H]([C@H](C)O)n3cc(C)nn3)CC2)n1	UBC13 polyUb 118.4, Apaf-1 inh 49.9 (no result: MEKK2 mut-MEK5, MEKK2wt PB1 HTS, MEKK3 PB1 HTS)
CCOc1cc(/C=C2/SC(=S)N(CC(=O)O)C2=O)ccc1OC(=O)c1cccs1	none
COc1ccc(/C=C2/CCC(CN3CCOCC3)C2=O)cc1 (stereo not drawn)	none (no result: MEKK2 mut-MEK5, UBC13 polyUb, MEKK2wt PB1 HTS, Apaf-1 inh, MEKK3 PB1 HTS)
